# Assay results: ChEMBL document CHEMBL2034857, “Discovery of the macrocycle (9E)-15-(2-(pyrrolidin-1-yl)ethoxy)-7,12,25-trioxa-19,21,24-triaza-tetracyclo[18.3.1.1(2,5).1(14,18)]hexacosa-1(24),2,4,9,14(26),15,17,20,22-nonaene (SB1578), a potent inhibitor of janus kinase 2/fms-like tyrosine kinase-3 (JAK2/FLT3) for the treatment of rheumatoid …” (J Med Chem, 2012)
# What was measured:
# [1] = Half life in dog liver microsomes at 5 uM; type: ADME, Canis lupus familiaris, Microsome
# Method in brief: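 Compound at 5 μM with human, mouse or dog microsomes at 0.87 mg/mL, or rat and monkey microsomes at 1 mg/mL, in 50 mM potassium phosphate pH 7.4 with NADPH regenerating system at 37 °C.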
# [2] = Plasma protein binding in monkey at 1000 ng/mL by equilibrium dialysis; type: ADME, cell-free, Macaca mulatta; details: rhesus monkey, read-out: PPB (converted)
# Method in brief: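 Equilibrium dialysis of plasma (mouse, rat, dog, monkey, human) spiked to 1000 ng/mL final against PBS, 4 h at 37 °C; buffer side extracted with MTBE in triplicate and analyzed by LC-MS/MS.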
# [3] = target: T1, Receptor-type tyrosine-protein kinase FLT3 (Homo sapiens, UniProt P36888); assay: Inhibition of recombinant FLT3 using poly(Glu,Tyr) as substrate after 2 hrs by luminometric assay
# T1 sequence (P36888 whole entry): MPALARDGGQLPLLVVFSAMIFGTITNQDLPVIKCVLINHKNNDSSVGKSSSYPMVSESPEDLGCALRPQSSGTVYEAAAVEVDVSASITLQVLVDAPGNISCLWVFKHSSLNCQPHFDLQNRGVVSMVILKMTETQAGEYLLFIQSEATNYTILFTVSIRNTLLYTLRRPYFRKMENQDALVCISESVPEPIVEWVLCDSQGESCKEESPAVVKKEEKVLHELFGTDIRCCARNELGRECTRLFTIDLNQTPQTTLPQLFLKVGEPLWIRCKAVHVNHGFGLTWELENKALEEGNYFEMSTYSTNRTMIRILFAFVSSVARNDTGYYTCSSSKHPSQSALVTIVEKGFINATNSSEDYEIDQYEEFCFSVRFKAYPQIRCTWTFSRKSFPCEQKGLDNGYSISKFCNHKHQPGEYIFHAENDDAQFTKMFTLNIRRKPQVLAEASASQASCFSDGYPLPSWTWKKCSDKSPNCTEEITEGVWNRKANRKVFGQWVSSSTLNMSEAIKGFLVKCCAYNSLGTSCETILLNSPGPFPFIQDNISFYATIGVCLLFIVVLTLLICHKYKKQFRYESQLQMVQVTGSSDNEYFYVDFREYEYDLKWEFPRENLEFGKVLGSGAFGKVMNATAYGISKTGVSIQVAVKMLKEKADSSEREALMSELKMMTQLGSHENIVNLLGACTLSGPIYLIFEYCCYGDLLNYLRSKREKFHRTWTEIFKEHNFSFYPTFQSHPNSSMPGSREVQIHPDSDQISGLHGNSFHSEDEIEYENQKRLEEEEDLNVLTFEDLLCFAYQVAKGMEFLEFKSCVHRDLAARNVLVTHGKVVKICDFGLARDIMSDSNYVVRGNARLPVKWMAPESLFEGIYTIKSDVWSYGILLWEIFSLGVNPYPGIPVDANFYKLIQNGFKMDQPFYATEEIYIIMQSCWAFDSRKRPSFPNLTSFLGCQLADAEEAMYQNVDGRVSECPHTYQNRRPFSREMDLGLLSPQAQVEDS
# [4] = target: Cyclin-dependent kinase 2 (Homo sapiens, UniProt P24941); assay: Inhibition of recombinant CDK2 using RbING as substrate after 2 hrs by luminometric assay
# [5] = target: Cyclin-dependent kinase 9 (Homo sapiens, UniProt P50750); assay: Inhibition of CDK9
# [6] = target: Cytochrome P450 2D6 (Homo sapiens, UniProt P10635); assay: Inhibition of CYP2D6 in human liver microsomes using dextromethorphan as substrate by fluorescence detection assay; type: ADME, Microsome
# Method in brief: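 Seven-point concentration series (0.001, 0.01, 0.1, 1.0, 5, 10 and 25 μM) incubated with human liver microsomes. IC50 is the concentration giving 50% inhibition, calculated from the decrease in metabolite formation relative to vehicle control.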
# [7] = Cmax in beagle dog at 5 mg/kg, po; type: ADME, organism-based, Canis lupus familiaris; design: dose 5 mg/kg, route oral; details: in vivo
# Method in brief: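 Single oral gavage at 50 (mouse, rat), 5 (dog) or 20 (monkey) mg/kg; rodents and monkeys received suspensions in 0.5% methylcellulose/0.1% Tween 80, dogs gelatin capsules. Serial blood taken 0–24 h into K3EDTA, plasma stored at −70 °C. Parameters estimated by noncompartmental analysis, n = 3 per species (mouse values from mean concentration–time data, 3 mice per time point).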
# [8] = target: Cytochrome P450 2C9 (Homo sapiens, UniProt P11712); assay: Inhibition of CYP2C9 in human liver microsomes using diclofenac as substrate by LC-MS/MS analysis; type: ADME, Microsome
# [9] = target: Non-receptor tyrosine-protein kinase TYK2 (Homo sapiens, UniProt P29597); assay: Inhibition of TYK2
# [10] = target: hERG (Homo sapiens, UniProt Q12809); assay: Displacement of dofetilide from human ERG at 10 uM; details: probe dofetilide
# [11] = Kinetic solubility in PBS buffer at pH 7; type: physicochemical; details: read-out: Kinetic_solubility
# [12] = Tmax in Wistar rat at 50 mg/kg, po; type: ADME, organism-based; design: dose 50 mg/kg, route oral; details: in vivo
# Method in brief: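 Single oral dose by gavage as suspension in 0.5% methylcellulose/0.1% Tween 80 (mouse, rat, monkey) or in gelatin capsules (dog). Serial blood samples taken from 0 to 24 h into K3EDTA tubes; plasma stored at −70 °C until analysis. Parameters derived by noncompartmental methods. Rat, dog and monkey n = 3; mouse values estimated from mean concentration-time data, n = 3 mice per time point.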
# Sequence of Cytochrome P450 2D6 (P10635 whole entry): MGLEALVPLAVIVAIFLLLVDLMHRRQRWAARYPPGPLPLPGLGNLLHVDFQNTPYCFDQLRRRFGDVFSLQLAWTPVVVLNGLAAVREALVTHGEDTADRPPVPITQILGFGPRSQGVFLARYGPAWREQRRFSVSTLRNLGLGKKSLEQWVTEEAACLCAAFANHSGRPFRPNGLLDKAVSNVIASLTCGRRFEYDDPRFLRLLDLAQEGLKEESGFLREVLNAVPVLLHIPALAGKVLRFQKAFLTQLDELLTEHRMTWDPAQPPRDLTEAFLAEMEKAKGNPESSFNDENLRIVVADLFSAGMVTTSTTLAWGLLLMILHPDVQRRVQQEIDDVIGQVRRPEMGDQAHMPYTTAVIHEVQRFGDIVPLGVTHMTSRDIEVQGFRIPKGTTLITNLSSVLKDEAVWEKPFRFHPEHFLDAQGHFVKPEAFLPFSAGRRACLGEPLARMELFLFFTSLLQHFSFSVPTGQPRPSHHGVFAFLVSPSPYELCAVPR
# Sequence of hERG (Q12809 whole entry): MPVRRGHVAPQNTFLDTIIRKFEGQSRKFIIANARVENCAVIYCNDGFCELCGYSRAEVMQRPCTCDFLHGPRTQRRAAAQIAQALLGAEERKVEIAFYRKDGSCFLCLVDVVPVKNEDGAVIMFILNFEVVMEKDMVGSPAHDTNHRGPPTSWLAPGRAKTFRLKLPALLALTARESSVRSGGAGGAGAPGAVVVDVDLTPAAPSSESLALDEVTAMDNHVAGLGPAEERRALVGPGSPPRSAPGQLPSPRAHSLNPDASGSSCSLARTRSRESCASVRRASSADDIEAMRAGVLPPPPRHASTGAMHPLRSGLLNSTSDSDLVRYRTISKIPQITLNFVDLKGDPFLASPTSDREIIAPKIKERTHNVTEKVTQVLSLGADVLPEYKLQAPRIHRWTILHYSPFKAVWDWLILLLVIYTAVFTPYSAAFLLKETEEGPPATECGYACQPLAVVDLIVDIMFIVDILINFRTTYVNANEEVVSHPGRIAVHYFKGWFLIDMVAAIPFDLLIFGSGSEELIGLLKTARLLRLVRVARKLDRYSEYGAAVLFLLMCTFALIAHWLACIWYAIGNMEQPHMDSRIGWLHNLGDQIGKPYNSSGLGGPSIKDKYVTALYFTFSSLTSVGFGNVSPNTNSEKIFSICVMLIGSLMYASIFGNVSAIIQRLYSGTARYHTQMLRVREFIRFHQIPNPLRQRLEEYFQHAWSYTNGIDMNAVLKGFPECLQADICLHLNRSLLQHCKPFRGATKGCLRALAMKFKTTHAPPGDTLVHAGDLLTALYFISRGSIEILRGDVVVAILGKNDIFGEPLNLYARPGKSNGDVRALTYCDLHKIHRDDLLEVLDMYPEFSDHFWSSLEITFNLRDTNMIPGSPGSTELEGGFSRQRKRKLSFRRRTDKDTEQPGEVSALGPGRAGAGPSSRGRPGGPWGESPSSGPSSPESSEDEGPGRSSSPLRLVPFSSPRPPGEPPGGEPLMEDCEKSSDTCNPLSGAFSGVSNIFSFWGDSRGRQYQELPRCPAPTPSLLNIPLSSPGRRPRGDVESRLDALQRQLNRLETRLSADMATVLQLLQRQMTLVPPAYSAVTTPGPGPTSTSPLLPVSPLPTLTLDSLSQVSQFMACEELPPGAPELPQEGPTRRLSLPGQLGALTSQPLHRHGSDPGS
# Sequence of Cyclin-dependent kinase 9 (P50750 whole entry): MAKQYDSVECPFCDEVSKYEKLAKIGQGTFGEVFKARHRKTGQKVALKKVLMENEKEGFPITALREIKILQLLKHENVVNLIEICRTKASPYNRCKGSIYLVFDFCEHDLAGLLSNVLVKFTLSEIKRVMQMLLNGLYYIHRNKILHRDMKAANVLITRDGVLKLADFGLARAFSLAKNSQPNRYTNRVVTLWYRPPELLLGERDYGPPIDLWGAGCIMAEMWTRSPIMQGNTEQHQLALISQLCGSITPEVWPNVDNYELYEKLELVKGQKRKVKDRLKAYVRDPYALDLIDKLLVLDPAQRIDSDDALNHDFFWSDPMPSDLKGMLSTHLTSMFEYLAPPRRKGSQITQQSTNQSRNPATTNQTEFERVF
# Sequence of Cytochrome P450 2C9 (P11712 whole entry): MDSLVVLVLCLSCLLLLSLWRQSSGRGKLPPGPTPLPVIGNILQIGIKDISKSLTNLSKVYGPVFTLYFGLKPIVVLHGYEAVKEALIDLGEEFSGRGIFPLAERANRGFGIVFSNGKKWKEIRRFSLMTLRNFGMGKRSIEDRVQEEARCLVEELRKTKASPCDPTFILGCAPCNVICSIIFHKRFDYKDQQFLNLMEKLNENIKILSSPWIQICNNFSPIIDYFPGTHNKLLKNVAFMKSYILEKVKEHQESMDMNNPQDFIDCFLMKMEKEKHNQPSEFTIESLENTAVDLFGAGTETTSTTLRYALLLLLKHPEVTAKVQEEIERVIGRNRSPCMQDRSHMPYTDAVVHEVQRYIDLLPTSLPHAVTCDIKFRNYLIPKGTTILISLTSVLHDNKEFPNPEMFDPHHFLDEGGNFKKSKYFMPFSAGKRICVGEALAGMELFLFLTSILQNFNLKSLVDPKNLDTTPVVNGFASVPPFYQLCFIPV
# Sequence of Non-receptor tyrosine-protein kinase TYK2 (P29597 whole entry): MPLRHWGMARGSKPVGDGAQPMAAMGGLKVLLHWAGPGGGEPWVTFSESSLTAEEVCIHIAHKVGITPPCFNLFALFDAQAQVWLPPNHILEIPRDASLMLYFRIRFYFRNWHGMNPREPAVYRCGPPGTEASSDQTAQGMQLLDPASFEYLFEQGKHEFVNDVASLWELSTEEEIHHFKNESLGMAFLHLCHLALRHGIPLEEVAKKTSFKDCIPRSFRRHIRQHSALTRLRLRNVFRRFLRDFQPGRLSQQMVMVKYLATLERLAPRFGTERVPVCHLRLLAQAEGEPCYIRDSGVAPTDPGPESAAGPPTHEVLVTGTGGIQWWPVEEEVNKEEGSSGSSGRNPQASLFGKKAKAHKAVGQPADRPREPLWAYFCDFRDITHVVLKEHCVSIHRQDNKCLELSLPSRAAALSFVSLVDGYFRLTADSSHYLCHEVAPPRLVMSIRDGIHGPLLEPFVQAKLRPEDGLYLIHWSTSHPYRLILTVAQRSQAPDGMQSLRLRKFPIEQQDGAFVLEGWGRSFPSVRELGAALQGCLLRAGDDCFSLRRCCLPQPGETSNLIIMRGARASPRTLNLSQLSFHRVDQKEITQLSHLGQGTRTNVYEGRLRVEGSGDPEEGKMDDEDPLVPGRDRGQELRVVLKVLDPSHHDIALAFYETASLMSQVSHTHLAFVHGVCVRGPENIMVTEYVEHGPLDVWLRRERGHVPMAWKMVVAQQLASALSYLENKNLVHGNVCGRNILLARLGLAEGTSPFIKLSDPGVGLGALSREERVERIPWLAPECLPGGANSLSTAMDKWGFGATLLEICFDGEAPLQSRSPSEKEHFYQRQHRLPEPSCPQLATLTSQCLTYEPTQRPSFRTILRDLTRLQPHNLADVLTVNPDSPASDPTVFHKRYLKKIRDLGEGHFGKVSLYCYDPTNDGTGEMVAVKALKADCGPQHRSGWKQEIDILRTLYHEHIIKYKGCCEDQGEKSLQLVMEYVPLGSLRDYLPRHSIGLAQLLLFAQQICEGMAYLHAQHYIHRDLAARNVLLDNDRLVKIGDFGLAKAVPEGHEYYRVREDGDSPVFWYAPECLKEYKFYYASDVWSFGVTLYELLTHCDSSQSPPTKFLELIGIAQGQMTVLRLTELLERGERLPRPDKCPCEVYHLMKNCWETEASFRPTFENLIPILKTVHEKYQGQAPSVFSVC
compound,measurement,setting,value
C1=C2COC/C=C/COCc3cc(ccc3OCCN3CCCC3)Nc3nccc(n3)C(=C1)O2 (mixture of isomers) [CT-1578],half-life at 5 µM,[1],> 1 h
same,fraction unbound at 1000 ng/mL,[2],0.013
same,IC50,[3],60 nM
same,IC50,[4],7000 nM
same,IC50,[5],36 nM
same,IC50,[6],> 10000 nM
same,Cmax,[7],27 ng/mL
same,IC50,[8],> 10000 nM
same,IC50,[9],230 nM
same,inhibition at 10 µM,[10],14%
same,solubility kinetic,[11],> 250 µg/mL
same,Tmax,[12],2.3 h
